According to ChEMBL document CHEMBL1124223, “1-Substituted 7-[3-[(ethylamino)methyl]-1-pyrrolidinyl]-6,8- difluoro-1,4-dihydro-4-oxo-3-quinolinecarboxylic acids. New quantitative structure-activity relationships at N1 for the quinolone antibacterials” (1988):
In brackets after ≈: the same amount, converted by molar mass.

Assays:
Escherichia coli [1] = test: Minimum inhibitory concentration against Escherichia coli (H560); type: functional
In short: (§1)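 MICs were determined by standard microtitration against a panel of 11 bacterial strains. Aqueous stock solutions were prepared with 0.1 N sodium or potassium hydroxide.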

Escherichia coli [2] = test: Minimum inhibitory concentration against Escherichia coli (vogel); type: functional; in short: as §1
Enterobacter cloacae = test: Minimum inhibitory concentration against Enterobacter cloacae. (MA2446).; type: functional
[3] = target: DNA gyrase (Escherichia coli) (UniProt P0AES6+P0AES4); test: Concentration required for 50% inhibition of gyrase.; type: protein-complex assay
In short: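 DNA gyrase inhibition: the drug concentration (µg/mL) giving 50% inhibition (I50) was recorded, along with the lowest concentration inducing gyrase-mediated DNA cleavage. Data come from duplicate experiments with ±50% reproducibility.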

Klebsiella pneumoniae = test: Minimum inhibitory concentration against Klebsiella pneumoniae (MGH-2); type: functional; in short: as §1
Pseudomonas aeruginosa = test: Minimum inhibitory concentration against Pseudomonas aeruginosa. (UI-18); type: functional; in short: as §1
Providencia rettgeri = test: Minimum inhibitory concentration against Providencia rettgeri. (M1771); type: functional; in short: as §1
Streptococcus pyogenes = test: Minimum inhibitory concentration against Streptococcus pyogenes (C203).; type: functional; in short: as §1
Staphylococcus aureus [4] = test: Minimum inhibitory concentration against Staphylococcus aureus (H-228).; type: functional; in short: as §1
Staphylococcus aureus [5] = test: Minimum inhibitory concentration against Staphylococcus aureus (UC76).; type: functional; in short: as §1
Streptococcus pneumoniae = test: Minimum inhibitory concentration against Streptococcus pneumoniae (SV-1).; type: functional; in short: as §1
Enterobacter = test: Minimum inhibitory concentration against gram-negative enterobacteriaceae.; type: functional
In short: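 This value is the geometric mean of microtitration MICs for the Gram-negative Enterobacteriaceae strains in the 11-organism panel. Aqueous stocks were prepared in 0.1 N sodium or potassium hydroxide.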

Enterococcus faecalis = test: Minimum inhibitory concentration against Streptococcus faecalis (MGH-2).; type: functional; in short: as §1
Mus musculus [6] = test: In vivo activity against Pseudomonas aeruginosa (po); type: functional; conditions: read-out: PD50
In short: (§2)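 Median protective dose (PD50, mg/kg) measured in acute, lethal, systemic infections in female Charles River CD-1 mice. A single dose of compound was given at the time of bacterial challenge. Aqueous stock solutions were made with 0.1 N sodium or potassium hydroxide.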

Mus musculus [7] = test: In vivo activity against Pseudomonas aeruginosa (sc); type: functional; conditions: read-out: PD50; in short: as §2
Mus musculus [8] = test: In vivo activity against Streptococcus pneumoniae (po); type: functional; conditions: read-out: PD50; in short: as §2
Mus musculus [9] = test: In vivo activity against Streptococcus pneumoniae (sc); type: functional; conditions: read-out: PD50; in short: as §2
Mus musculus [10] = test: In vivo activity against Streptococcus pyogenes (po); type: functional; conditions: read-out: PD50; in short: as §2
Mus musculus [11] = test: In vivo activity against Streptococcus pyogenes (sc); type: functional; conditions: read-out: PD50; in short: as §2
Mus musculus [12] = test: In vivo activity against Escherichia coli (po); type: functional; conditions: read-out: PD50; in short: as §2
Mus musculus [13] = test: In vivo activity against Escherichia coli (sc); type: functional; conditions: read-out: PD50; in short: as §2

| SMILES | MIC (Escherichia coli [1]) | MIC (Escherichia coli [2]) | MIC (Enterobacter cloacae) | IC50 [3] | MIC (Klebsiella pneumoniae) | MIC (Pseudomonas aeruginosa) | MIC (Providencia rettgeri) | MIC (Streptococcus pyogenes) | MIC (Staphylococcus aureus [4]) | MIC (Staphylococcus aureus [5]) | MIC (Streptococcus pneumoniae) | MIC (Enterobacter) | MIC (Enterococcus faecalis) | also measured |
| --- | --- | --- | --- | --- | --- | --- | --- | --- | --- | --- | --- | --- | --- | --- |
| CCNCC1CCN(c2c(F)cc3c(=O)c(C(=O)O)cn(C(C)C)c3c2F)C1 (stereo not given) | 0.2 µg/mL (≈ 0.508 µM) | 0.8 µg/mL (≈ 2.03 µM) | 1.6 µg/mL (≈ 4.07 µM) | 28 µg/mL (≈ 71.2 µM) | 0.8 µg/mL (≈ 2.03 µM) | 12.5 µg/mL (≈ 31.8 µM) | 6.3 µg/mL (≈ 16 µM) | 0.2 µg/mL (≈ 0.508 µM) | 0.4 µg/mL (≈ 1.02 µM) | 0.2 µg/mL (≈ 0.508 µM) | 0.8 µg/mL (≈ 2.03 µM) | 1.05 µg/mL (≈ 2.67 µM) | 1.6 µg/mL (≈ 4.07 µM) |  |
| CCNCC1CCN(c2c(F)cc3c(=O)c(C(=O)O)cn(CC4CC4)c3c2F)C1 (stereo not given) | 0.8 µg/mL (≈ 1.97 µM) | 0.8 µg/mL (≈ 1.97 µM) | 3.1 µg/mL (≈ 7.65 µM) | 30 µg/mL (≈ 74 µM) | 1.6 µg/mL (≈ 3.95 µM) | 25 µg/mL (≈ 61.7 µM) | 12.5 µg/mL (≈ 30.8 µM) | 0.4 µg/mL (≈ 0.987 µM) | 0.2 µg/mL (≈ 0.493 µM) | 0.1 µg/mL (≈ 0.247 µM) | 0.8 µg/mL (≈ 1.97 µM) | 2.09 µg/mL (≈ 5.15 µM) | 0.8 µg/mL (≈ 1.97 µM) |  |
| O=C(O)c1cn(C2CC2)c2cc(N3CCNCC3)c(F)cc2c1=O [CIPROFLOXACIN] | 0.025 µg/mL (≈ 0.0754 µM) |  |  |  | 0.1 µg/mL (≈ 0.302 µM) | 0.4 µg/mL (≈ 1.21 µM) | 0.1 µg/mL (≈ 0.302 µM) | 0.8 µg/mL (≈ 2.41 µM) | 3.1 µg/mL (≈ 9.36 µM) | 0.2 µg/mL (≈ 0.604 µM) | 1.6 µg/mL (≈ 4.83 µM) | 0.06 µg/mL (≈ 0.181 µM) | 0.8 µg/mL (≈ 2.41 µM) | ED50 (Mus musculus [6]): 25 mg/kg; ED50 (Mus musculus [7]): 5 mg/kg; ED50 (Mus musculus [8]): > 100 mg/kg; ED50 (Mus musculus [9]): 29 mg/kg; ED50 (Mus musculus [10]): > 100 mg/kg; ED50 (Mus musculus [11]): 20 mg/kg; ED50 (Mus musculus [12]): 1 mg/kg; ED50 (Mus musculus [13]): 0.3 mg/kg |
| CCNCC1CCN(c2c(F)cc3c(=O)c(C(=O)O)cn(-c4ccc(F)cc4)c3c2F)C1 (stereo not given) | 0.1 µg/mL (≈ 0.224 µM) | 0.8 µg/mL (≈ 1.8 µM) | 0.8 µg/mL (≈ 1.8 µM) | 14 µg/mL (≈ 31.4 µM) | 1.6 µg/mL (≈ 3.59 µM) | 1.6 µg/mL (≈ 3.59 µM) | 1.6 µg/mL (≈ 3.59 µM) | 0.4 µg/mL (≈ 0.898 µM) | 0.1 µg/mL (≈ 0.224 µM) | 0.2 µg/mL (≈ 0.449 µM) | 0.4 µg/mL (≈ 0.898 µM) | 0.7 µg/mL (≈ 1.57 µM) | 0.2 µg/mL (≈ 0.449 µM) |  |
| CCNCC1CCN(c2c(F)cc3c(=O)c(C(=O)O)cn(CCF)c3c2F)C1 (stereo not given) | 0.1 µg/mL (≈ 0.252 µM) | 0.1 µg/mL (≈ 0.252 µM) | 0.2 µg/mL (≈ 0.503 µM) | 7.5 µg/mL (≈ 18.9 µM) | 0.4 µg/mL (≈ 1.01 µM) | 1.6 µg/mL (≈ 4.03 µM) | 0.8 µg/mL (≈ 2.01 µM) | 0.1 µg/mL (≈ 0.252 µM) | 0.4 µg/mL (≈ 1.01 µM) | 0.1 µg/mL (≈ 0.252 µM) | 0.1 µg/mL (≈ 0.252 µM) | 0.23 µg/mL (≈ 0.579 µM) | 0.2 µg/mL (≈ 0.503 µM) |  |
| CCNCC1CCN(c2c(F)cc3c(=O)c(C(=O)O)cn(-c4nccs4)c3c2F)C1 (stereo not given) | 3.1 µg/mL (≈ 7.14 µM) | 1.6 µg/mL (≈ 3.68 µM) | 1.6 µg/mL (≈ 3.68 µM) | 30 µg/mL (≈ 69 µM) | 3.1 µg/mL (≈ 7.14 µM) | 25 µg/mL (≈ 57.5 µM) | 12.5 µg/mL (≈ 28.8 µM) | 6.3 µg/mL (≈ 14.5 µM) | 25 µg/mL (≈ 57.5 µM) | 1.6 µg/mL (≈ 3.68 µM) | 12.5 µg/mL (≈ 28.8 µM) | 3.14 µg/mL (≈ 7.23 µM) | 6.3 µg/mL (≈ 14.5 µM) |  |
| CCNCC1CCN(c2c(F)cc3c(=O)c(C(=O)O)cn(C4CC4C)c3c2F)C1 (stereo not given) | 0.8 µg/mL (≈ 1.97 µM) | 0.8 µg/mL (≈ 1.97 µM) | 1.6 µg/mL (≈ 3.95 µM) | 13 µg/mL (≈ 32.1 µM) | 1.6 µg/mL (≈ 3.95 µM) | 6.3 µg/mL (≈ 15.5 µM) | 6.3 µg/mL (≈ 15.5 µM) | 0.8 µg/mL (≈ 1.97 µM) | 0.8 µg/mL (≈ 1.97 µM) | 0.2 µg/mL (≈ 0.493 µM) | 0.8 µg/mL (≈ 1.97 µM) | 1.59 µg/mL (≈ 3.92 µM) | 0.4 µg/mL (≈ 0.987 µM) |  |
| CCNCC1CCN(c2c(F)cc3c(=O)c(C(=O)O)cn(C4CCCC4)c3c2F)C1 (stereo not given) | 0.8 µg/mL (≈ 1.91 µM) | 3.1 µg/mL (≈ 7.39 µM) | 6.3 µg/mL (≈ 15 µM) | 28 µg/mL (≈ 66.8 µM) | 3.1 µg/mL (≈ 7.39 µM) | 12.5 µg/mL (≈ 29.8 µM) | 12.5 µg/mL (≈ 29.8 µM) | 0.4 µg/mL (≈ 0.954 µM) | 0.4 µg/mL (≈ 0.954 µM) | 0.1 µg/mL (≈ 0.238 µM) | 0.2 µg/mL (≈ 0.477 µM) | 3.6 µg/mL (≈ 8.58 µM) | 0.4 µg/mL (≈ 0.954 µM) |  |
| CCNCC1CCN(c2c(F)cc3c(=O)c(C(=O)O)cn(C4CCCCC4)c3c2F)C1 (stereo not given) | 3.1 µg/mL (≈ 7.15 µM) | 6.3 µg/mL (≈ 14.5 µM) | 25 µg/mL (≈ 57.7 µM) | 30 µg/mL (≈ 69.2 µM) | 12.5 µg/mL (≈ 28.8 µM) | > 100 µg/mL | > 100 µg/mL | 6.3 µg/mL (≈ 14.5 µM) | 6.3 µg/mL (≈ 14.5 µM) | 3.1 µg/mL (≈ 7.15 µM) | 3.1 µg/mL (≈ 7.15 µM) | 16.5 µg/mL (≈ 38.1 µM) | 6.3 µg/mL (≈ 14.5 µM) |  |
| CCNCC1CCN(c2c(F)cc3c(=O)c(C(=O)O)cn(C4(C)CC4)c3c2F)C1 (stereo not given) | 1.6 µg/mL (≈ 3.95 µM) | 0.8 µg/mL (≈ 1.97 µM) | 3.1 µg/mL (≈ 7.65 µM) | 6.3 µg/mL (≈ 15.5 µM) | 0.8 µg/mL (≈ 1.97 µM) | 3.1 µg/mL (≈ 7.65 µM) | 1.6 µg/mL (≈ 3.95 µM) | 0.8 µg/mL (≈ 1.97 µM) | 0.4 µg/mL (≈ 0.987 µM) | 0.1 µg/mL (≈ 0.247 µM) | 0.8 µg/mL (≈ 1.97 µM) | 1.38 µg/mL (≈ 3.4 µM) | 0.2 µg/mL (≈ 0.493 µM) |  |
